According to ChEMBL document CHEMBL1811814, “Synthesis and evaluation of indole, pyrazole, chromone and pyrimidine based conjugates for tumor growth inhibitory activities--development of highly efficacious cytotoxic agents” (Eur J Med Chem, 2010):

Tests used:
Assay type in all cases: functional
Parameters in all cases: scale not given: the % may be the effect or the level left
SK-OV-3 = test: Growth inhibition of human SKOV3 cells assessed tumor cell growth at 10^-5 M
Method in brief: (§1)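 NCI 60-human-tumor-cell-line panel screen. Each compound was tested at a single concentration of 10^-5 M, and percent growth of tumor cells was recorded for each cell line. Growth inhibition was expressed from these percent-growth values.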

TK-10 = test: Growth inhibition of human TK10 cells assessed tumor cell growth at 10^-5 M
Method in brief: (§2)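 Single-dose screen at 10^-5 M across the 60 human tumor cell line panel, run to NCI standards. The value is the percent growth of each cell line in the presence of compound. Compounds active at this dose moved on to five-concentration testing (10^-4 to 10^-8 M).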

HCT-15 = test: Growth inhibition of human HCT15 cells assessed tumor cell growth at 10^-5 M; method in brief: as §1
SF-268 = test: Growth inhibition of human SF268 cells assessed tumor cell growth at 10^-5 M; method in brief: as §1
SK-MEL-2 = test: Growth inhibition of human SK-MEL-2 cells assessed tumor cell growth at 10^-5 M; method in brief: as §1
A549 = test: Growth inhibition of human A549 cells assessed tumor cell growth at 10^-5 M; method in brief: as §1
EKVX = test: Growth inhibition of human EKVX cells assessed tumor cell growth at 10^-5 M; method in brief: as §1
UACC-62 = test: Growth inhibition of human UACC62 cells assessed tumor cell growth at 10^-5 M; method in brief: as §2
HT-29 = test: Growth inhibition of human HT-29 cells assessed tumor cell growth at 10^-5 M; method in brief: as §1
LOX IMVI = test: Growth inhibition of human LOXIMVI cells assessed tumor cell growth at 10^-5 M; method in brief: as §1
NCI-H322M = test: Growth inhibition of human NCI-H322M cells assessed tumor cell growth at 10^-5 M; method in brief: as §1
SN12C = test: Growth inhibition of human SN12C cells assessed tumor cell growth at 10^-5 M; method in brief: as §1
U-251 = test: Growth inhibition of human U251 cells assessed tumor cell growth at 10^-5 M; method in brief: as §2
MDA-MB-435 = test: Growth inhibition of human MDA-MB-435 cells assessed tumor cell growth at 10^-5 M; method in brief: as §1
PC-3 = test: Growth inhibition of human PC3 cells assessed tumor cell growth at 10^-5 M; method in brief: as §1
HL-60(TB) = test: Growth inhibition of human HL-60(TB) cells assessed tumor cell growth at 10^-5 M
Method in brief: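 HL-60(TB), part of the 60-line panel, tested at a single concentration of 10^-5 M. The read-out is percent tumor cell growth relative to untreated growth.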

HOP-92 = test: Growth inhibition of human HOP92 cells assessed tumor cell growth at 10^-5 M; method in brief: as §1
SK-MEL-5 = test: Growth inhibition of human SK-MEL-5 cells assessed tumor cell growth at 10^-5 M; method in brief: as §1
OVCAR-5 = test: Growth inhibition of human OVCAR5 cells assessed tumor cell growth at 10^-5 M; method in brief: as §1
SF-539 = test: Growth inhibition of human SF539 cells assessed tumor cell growth at 10^-5 M; method in brief: as §1
NCI-H23 = test: Growth inhibition of human NCI-H23 cells assessed tumor cell growth at 10^-5 M; method in brief: as §1
CCRF-CEM = test: Growth inhibition of human CCRF-CEM cells assessed tumor cell growth at 10^-5 M; method in brief: as §1
UACC-257 = test: Growth inhibition of human UACC257 cells assessed tumor cell growth at 10^-5 M; method in brief: as §2
COLO 205 = test: Growth inhibition of human COLO205 cells assessed tumor cell growth at 10^-5 M; method in brief: as §1
K562 = test: Growth inhibition of human K562 cells assessed tumor cell growth at 10^-5 M; method in brief: as §1
SNB-75 = test: Growth inhibition of human SNB75 cells assessed tumor cell growth at 10^-5 M; method in brief: as §2
NCI-H226 = test: Growth inhibition of human NCI-H226 cells assessed tumor cell growth at 10^-5 M; method in brief: as §1
M14 = test: Growth inhibition of human M14 cells assessed tumor cell growth at 10^-5 M; method in brief: as §1
CAKI-1 = test: Growth inhibition of human Caki1 cells assessed tumor cell growth at 10^-5 M; method in brief: as §1
KM12 = test: Growth inhibition of human KM12 cells assessed tumor cell growth at 10^-5 M; method in brief: as §1
RXF 393 = test: Growth inhibition of human RXF393 cells assessed tumor cell growth at 10^-5 M; method in brief: as §1
OVCAR-3 = test: Growth inhibition of human OVCAR3 cells assessed tumor cell growth at 10^-5 M; method in brief: as §1
HCT-116 = test: Growth inhibition of human HCT116 cells assessed tumor cell growth at 10^-5 M; method in brief: as §1
NCI-H460 = test: Growth inhibition of human NCI-H460 cells assessed tumor cell growth at 10^-5 M; method in brief: as §1
IGROV-1 = test: Growth inhibition of human IGROV1 cells assessed tumor cell growth at 10^-5 M; method in brief: as §1
OVCAR-4 = test: Growth inhibition of human OVCAR4 cells assessed tumor cell growth at 10^-5 M; method in brief: as §1
SW-620 = test: Growth inhibition of human SW620 cells assessed tumor cell growth at 10^-5 M; method in brief: as §2
DU-145 = test: Growth inhibition of human DU145 cells assessed tumor cell growth at 10^-5 M; method in brief: as §1
[1] = Growth inhibition of human Hs 578T cells assessed tumor cell growth at 10^-5 M; method in brief: as §1
UO-31 = test: Growth inhibition of human UO31 cells assessed tumor cell growth at 10^-5 M; method in brief: as §2
MDA-MB-468 = test: Growth inhibition of human MDA-MB-468 cells assessed tumor cell growth at 10^-5 M; method in brief: as §1
ACHN = test: Growth inhibition of human ACHN cells assessed tumor cell growth at 10^-5 M; method in brief: as §1
MCF7 = test: Growth inhibition of human MCF7 cells assessed tumor cell growth at 10^-5 M; method in brief: as §1
MDA-MB-231 = test: Growth inhibition of human MDA-MB-231 cells assessed tumor cell growth at 10^-5 M; method in brief: as §1
NCI/ADR-RES = test: Growth inhibition of human NCI/ADR-RES cells assessed tumor cell growth at 10^-5 M; method in brief: as §1
Malme-3M = test: Growth inhibition of human MALME-3M cells assessed tumor cell growth at 10^-5 M; method in brief: as §1
SK-MEL-28 = test: Growth inhibition of human SK-MEL-28 cells assessed tumor cell growth at 10^-5 M; method in brief: as §1
OVCAR-8 = test: Growth inhibition of human OVCAR8 cells assessed tumor cell growth at 10^-5 M; method in brief: as §1
HOP-62 = test: Growth inhibition of human HOP62 cells assessed tumor cell growth at 10^-5 M; method in brief: as §1
MOLT-4 = test: Growth inhibition of human MOLT4 cells assessed tumor cell growth at 10^-5 M; method in brief: as §1
BT-549 = test: Growth inhibition of human BT549 cells assessed tumor cell growth at 10^-5 M; method in brief: as §1
[2] = Growth inhibition of human […] cells assessed tumor cell growth at 10^-5 M; method in brief: as §1
SNB-19 = test: Growth inhibition of human SNB19 cells assessed tumor cell growth at 10^-5 M; method in brief: as §2
NCI-H522 = test: Growth inhibition of human NCI-H522 cells assessed tumor cell growth at 10^-5 M; method in brief: as §1
SF-295 = test: Growth inhibition of human SF295 cells assessed tumor cell growth at 10^-5 M; method in brief: as §1
A498 = test: Growth inhibition of human A498 cells assessed tumor cell growth at 10^-5 M; method in brief: as §1
786-0 = test: Growth inhibition of human 786-0 cells assessed tumor cell growth at 10^-5 M; method in brief: as §1

## O=C1Nc2ccccc2/C1=C/c1cn(C(=O)c2ccc(Cl)cc2)c2ccccc12
SK-OV-3
  Activity: 103.8%
TK-10
  Activity: 130%
HCT-15
  Activity: 92%
SF-268
  Activity: 99.8%
SK-MEL-2
  Activity: 119.8%
A549
  Activity: 101.2%
EKVX
  Activity: 58.9%
UACC-62
  Activity: 89.3%
HT-29
  Activity: 110%
LOX IMVI
  Activity: 100%
NCI-H322M
  Activity: 126.5%
SN12C
  Activity: 95.4%
U-251
  Activity: 99.4%
MDA-MB-435
  Activity: 109.9%
PC-3
  Activity: 95.6%
HL-60(TB)
  Activity: 150.1%
HOP-92
  Activity: 99.3%
SK-MEL-5
  Activity: 97.6%
OVCAR-5
  Activity: 110.2%
SF-539
  Activity: 99.3%
NCI-H23
  Activity: 90.8%
CCRF-CEM
  Activity: 104.1%
UACC-257
  Activity: 99.6%
COLO 205
  Activity: 58.2%
K562
  Activity: 85.6%
SNB-75
  Activity: 87.7%
NCI-H226
  Activity: 92.3%
M14
  Activity: 102.4%
CAKI-1
  Activity: 59%
KM12
  Activity: 40.8%
RXF 393
  Activity: 129.9%
OVCAR-3
  Activity: 98.7%
HCT-116
  Activity: 91.5%
NCI-H460
  Activity: 107.2%
IGROV-1
  Activity: 72.6%
OVCAR-4
  Activity: 78.2%
SW-620
  Activity: 102.4%
DU-145
  Activity: 118.1%
[1]
  Activity: 106%
UO-31
  Activity: 74.6%
MDA-MB-468
  Activity: 97.6%
ACHN
  Activity: 102.9%
MCF7
  Activity: 59%
MDA-MB-231
  Activity: 77.7%
NCI/ADR-RES
  Activity: 104.2%
Malme-3M
  Activity: 117.8%
SK-MEL-28
  Activity: 92.9%
OVCAR-8
  Activity: 95%
HOP-62
  Activity: 110.7%
MOLT-4
  Activity: 109.3%
BT-549
  Activity: 96.4%
[2]
  Activity: 74.5%
SNB-19
  Activity: 99%
NCI-H522
  Activity: 85.5%
SF-295
  Activity: 114.3%
A498
  Activity: 116.3%
786-0
  Activity: 111.4%
